In ChEMBL document CHEMBL3124885, “Discovery of 7-tetrahydropyran-2-yl chromans: β-site amyloid precursor protein cleaving enzyme 1 (BACE1) inhibitors that reduce amyloid β-protein (Aβ) in the central nervous system” (J Med Chem, 2014):
Converted amounts (≈) assume the structure as drawn.

Legend:
[1] = Fraction unbound in Hartley guinea pig brain at 60 mg/kg, po measured at 8 hrs; assay type: ADME, organism-based, Cavia porcellus; design: dose 60 mg/kg, route oral; conditions: in vivo
[2] = Drug uptake in Hartley guinea pig CSF at 60 mg/kg, po measured at 12 hrs; assay type: ADME, organism-based, Cavia porcellus, Cerebrospinal fluid; design: dose 60 mg/kg, route oral; conditions: read-out: Drug uptake
In short: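 Male Hartley guinea pigs, oral dosing (CMC/Tween/citrate suspension or PEG/EtOH/H₂O solution), six or eight animals per cohort; CSF drug concentration (nM) measured at each time point.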

[3] = Drug uptake in cynomolgus monkey CSF at 0.5 mg/kg, iv and 100 mg/kg, po measured at 4 hrs; assay type: ADME, organism-based, Macaca fascicularis, Cerebrospinal fluid; conditions: read-out: Drug uptake
In short: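 Female cynomolgus monkeys, 3 per dosing route; iv formulation PEG400/EtOH/water (40/10/50) solution; oral suspension in 1% CMC, 0.5% Tween 80, 5 mM citrate buffer; CSF concentration measured.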

[4] = Ratio of unbound drug level in brain to plasma in Sprague-Dawley rat at 60 mg/kg, po measured at 12 hrs; assay type: ADME, organism-based; design: dose 60 mg/kg, route oral; conditions: brain and plasma (unbound), read-out: K(p,uu,brain)
In short: (§1)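 Male Sprague–Dawley rats dosed 60 mg/kg po in 1% CMC/0.5% Tween/5 mM citrate in H₂O; plasma, brain and CSF taken at 1, 3, 5, 8 and 12 h; unbound plasma and brain levels and their ratio determined.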

Plasma [5] = experiment: Unbound plasma concentration in Sprague-Dawley rat at 60 mg/kg, po measured at 5 hrs; assay type: ADME, organism-based; design: dose 60 mg/kg, route oral; conditions: in vivo
In short: (§2)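 Male Sprague-Dawley rats were given a single 60 mg/kg oral dose in 1% CMC/0.5% Tween/5 mM citrate in H₂O. Free plasma concentration was determined at 1, 3, 5, 8 and 12 h. Brain, CSF and CSF Aβ₁₋₄₀ were sampled at the same times.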

Brain [6] = experiment: Fraction unbound in CD-1 mouse brain at 10 mg/kg, po measured at 1 hr; assay type: ADME, organism-based; design: dose 10 mg/kg, route oral; conditions: in vivo
In short: (§3)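 Male CD-1 mice, 3 per cohort, dosed 10 mg/kg orally; brains harvested at 1 and 4 h.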

Brain [7] = experiment: Fraction unbound in Sprague-Dawley rat brain at 60 mg/kg, po measured at 5 hrs; assay type: ADME, organism-based; design: dose 60 mg/kg, route oral; conditions: in vivo; in short: as §1
[8] = Clearance in Hartley guinea pig liver microsomes at 1 uM after 20 mins by LC-MS/MS analysis in presence of NADPH; assay type: ADME, Cavia porcellus, Microsome; conditions: read-out: CLH
[9] = Unbound plasma concentration in Hartley guinea pig at 60 mg/kg, po measured at 8 hrs; assay type: ADME, organism-based, Cavia porcellus; design: dose 60 mg/kg, route oral; conditions: in vivo
In short: (§4)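 Male Hartley guinea pigs were dosed orally at 30, 60 or 100 mg/kg, with six or eight animals per cohort. The vehicle was either a suspension in 1% CMC/0.5% Tween/5 mM citrate in H₂O or a 40/10/50 PEG/EtOH/H₂O solution, depending on compound. Unbound plasma concentration was sampled at 1–12 h post-dose alongside brain, CSF and CSF Aβ₁₋₄₀.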

[10] = Fraction unbound in Hartley guinea pig brain at 30 mg/kg, po measured at 3 hrs; assay type: ADME, organism-based, Cavia porcellus; design: dose 30 mg/kg, route oral; conditions: in vivo
Brain [11] = experiment: Fraction unbound in Sprague-Dawley rat brain at 60 mg/kg, po measured at 8 hrs; assay type: ADME, organism-based; design: dose 60 mg/kg, route oral; conditions: in vivo; in short: as §1
[12] = Intrinsic clearance in cynomolgus monkey hepatocytes at 2 uM after 60 to 120 mins; assay type: ADME, cell-based, Macaca fascicularis, Hepatocyte; conditions: read-out: CLH
Plasma [13] = experiment: Unbound plasma concentration in cynomolgus monkey at 0.5 mg/kg, iv and 100 mg/kg, po measured at 4 hrs; assay type: ADME, organism-based, Macaca fascicularis; conditions: in vivo
In short: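 Female cynomolgus monkeys, three per dosing route, received 0.5 mg/kg iv and 100 mg/kg po. Unbound plasma concentration was reported at 2 h and 4 h post-dose.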

Brain [14] = experiment: Fraction unbound in Sprague-Dawley rat brain at 60 mg/kg, po measured at 3 hrs; assay type: ADME, organism-based; design: dose 60 mg/kg, route oral; conditions: in vivo; in short: as §1
[15] = Cmax in cynomolgus monkey CSF at 100 mg/kg, po measured at 2 hrs; assay type: ADME, organism-based, Macaca fascicularis, Cerebrospinal fluid; design: dose 100 mg/kg, route oral
[16] = Drug uptake in Sprague-Dawley rat CSF at 60 mg/kg, po measured at 12 hrs; assay type: ADME, organism-based, Cerebrospinal fluid; design: dose 60 mg/kg, route oral; conditions: read-out: Drug uptake
In short: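 Male Sprague−Dawley rats dosed orally at 60 mg/kg in 1% CMC/0.5% Tween/5 mM citrate in H₂O; CSF compound concentration (nM) at 1–12 h.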

[17] = Ratio of unbound drug level in brain to plasma in Sprague-Dawley rat at 60 mg/kg, po measured at 5 hrs; assay type: ADME, organism-based; design: dose 60 mg/kg, route oral; conditions: brain and plasma (unbound), read-out: K(p,uu,brain); in short: as §1
[18] = Dissociation constant, pKa of the compound by parallel capillary electrophoresis method; assay type: physicochemical
In short: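 pKa determined by a 24-point parallel capillary electrophoresis method, quantitation by UV absorbance at 229 nm.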

[19] = Intrinsic clearance in Hartley guinea pig hepatocytes at 2 uM after 60 to 120 mins; assay type: ADME, cell-based, Cavia porcellus, Hepatocyte; conditions: read-out: CLH
[20] = Fraction unbound in Hartley guinea pig brain at 60 mg/kg, po measured at 1 hr; assay type: ADME, organism-based, Cavia porcellus; design: dose 60 mg/kg, route oral; conditions: in vivo
[21] = Ratio of unbound drug level in brain to plasma in Hartley guinea pig at 60 mg/kg, po measured at 3 hrs; assay type: ADME, organism-based, Cavia porcellus; design: dose 60 mg/kg, route oral; conditions: brain and plasma (unbound), read-out: K(p,uu,brain)
In short: (§5)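 Male Hartley guinea pigs given single oral doses of 30, 60 or 100 mg/kg in 1% CMC/0.5% Tween/5 mM citrate in H₂O, 6–8 animals per cohort. Plasma, brain and CSF sampled at 1–12 h; free brain to free plasma ratio computed.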

[22] = Ratio of unbound drug level in brain to plasma in CD-1 mouse measured at 1 hr; assay type: ADME; conditions: mouse, 1 h
In short: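 Male CD-1 mice given 10 mg/kg po, 3 per cohort; plasma and brain collected at 1 and 4 h. Free brain/plasma ratio from unbound concentrations; coverage ratio = free brain concentration divided by HEK293 Aβ₁₋₄₀ cell IC50.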

[23] = Ratio of unbound drug level in brain to plasma in Sprague-Dawley rat at 60 mg/kg, po measured at 3 hrs; assay type: ADME, organism-based; design: dose 60 mg/kg, route oral; conditions: brain and plasma (unbound), read-out: K(p,uu,brain); in short: as §1
Mus musculus = experiment: Hepatic clearance in CD-1 mouse at 3 mg/kg, iv; assay type: ADME, organism-based, Liver; design: dose 3 mg/kg, route intravenous; conditions: in vivo
In short: (§6)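 Male CD-1 mice, 3 per cohort, dosed 3 mg/kg iv and 10 mg/kg po; plasma drawn at 1 and 4 h, brains harvested from oral groups only. Formulations varied by compound: 40% PEG 400/10% EtOH/50% H₂O; 30% captisol in H₂O; iv 50 mM citrate in saline (pH 4); po 1% CMC/0.5% Tween/5 mM citrate in H₂O.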

[24] = Unbound plasma concentration in Hartley guinea pig at 100 mg/kg, po measured at 3 hrs; assay type: ADME, organism-based, Cavia porcellus; design: dose 100 mg/kg, route oral; conditions: in vivo; in short: as §4
Brain [25] = experiment: Fraction unbound in CD-1 mouse brain at 10 mg/kg, po measured at 4 hrs; assay type: ADME, organism-based; design: dose 10 mg/kg, route oral; conditions: in vivo; in short: as §3
[26] = Unbound plasma concentration in Hartley guinea pig at 60 mg/kg, po measured at 5 hrs; assay type: ADME, organism-based, Cavia porcellus; design: dose 60 mg/kg, route oral; conditions: in vivo; in short: as §4
Plasma [27] = experiment: Unbound plasma concentration in CD-1 mouse at 3 mg/kg, iv and 10 mg/kg, po measured at 1 hr; assay type: ADME, organism-based; conditions: in vivo; in short: as §6
[28] = Ratio of unbound drug level in brain to plasma in Hartley guinea pig at 100 mg/kg, po measured at 3 hrs; assay type: ADME, organism-based, Cavia porcellus; design: dose 100 mg/kg, route oral; conditions: brain and plasma (unbound), read-out: K(p,uu,brain); in short: as §5
[29] = Intrinsic clearance in Sprague-Dawley rat hepatocytes at 2 uM after 60 to 120 mins; assay type: ADME, cell-based, Hepatocyte; conditions: read-out: CLH
[30] = Unbound plasma concentration in Hartley guinea pig at 60 mg/kg, po measured at 12 hrs; assay type: ADME, organism-based, Cavia porcellus; design: dose 60 mg/kg, route oral; conditions: in vivo; in short: as §4
[31] = Ratio of unbound drug level in brain to plasma in Sprague-Dawley rat at 60 mg/kg, po measured at 8 hrs; assay type: ADME, organism-based; design: dose 60 mg/kg, route oral; conditions: brain and plasma (unbound), read-out: K(p,uu,brain); in short: as §1
Cavia porcellus = experiment: Hepatic clearance in Hartley guinea pig at 3 mg/kg, iv; assay type: ADME, organism-based, Liver; design: dose 3 mg/kg, route intravenous; conditions: in vivo
[32] = Solubility of the compound at pH 7.2; assay type: physicochemical; conditions: buffer
Plasma [33] = experiment: Unbound plasma concentration in Sprague-Dawley rat at 60 mg/kg, po measured at 3 hrs; assay type: ADME, organism-based; design: dose 60 mg/kg, route oral; conditions: in vivo; in short: as §2

Drug uptake(free) [1]: 5.2 nM
concentration at 12 h [2]: 2.6 nM
concentration at 4 h [3]: 84 nM
Kp uu at 12 h [4]: 0.048
Cp(f) (Plasma [5]): 2700 nM
Drug uptake(free) (Brain [6]): 24 nM
Drug uptake(free) (Brain [7]): 79 nM
CLint scaled at 1 µM [8]: 17 mL/min/kg
Cp(f) [9]: < 3 nM
Drug uptake(free) [10]: 9.5 nM
Drug uptake(free) (Brain [11]): 84 nM
CLint scaled at 2 µM [12]: 5.8 mL/min/kg
Cp(f) (Plasma [13]): 1700 nM
Drug uptake(free) (Brain [14]): 66 nM
Cmax [15]: 120 nM
concentration at 12 h [16]: 85 nM
Kp uu at 5 h [17]: 0.029
pKa [18]: 5.8
CLint scaled at 2 µM [19]: 9.7 mL/min/kg
Drug uptake(free) [20]: 19 nM
Kp uu at 3 h [21]: 1.5
K(p,uu,brain) [22]: 0.08
Kp uu at 3 h [23]: 0.03
CLH (Mus musculus): 41 mL/min/kg
Cp(f) [24]: 38 nM
Drug uptake(free) (Brain [25]): 15 nM
Cp(f) [26]: 7 nM
Cp(f) (Plasma [27]): 300 nM
Kp uu at 3 h [28]: 1.3
CLint scaled at 2 µM [29]: 35 mL/min/kg
Cp(f) [30]: < 3 nM
Kp uu at 8 h [31]: 0.049
CLH (Cavia porcellus): 110 mL/min/kg
solubility [32]: 220 µg/mL (≈ 575 µM)
Cp(f) (Plasma [33]): 2200 nM
SMILES: CN1C(=O)[C@]2(N=C1N)c1cc(-c3cccnc3F)ccc1O[C@H]1CCOC[C@@H]12
